Here are results for 34 compounds from ChEMBL document CHEMBL1142705, “Rational design, synthesis, and structure-activity relationships of aryltriazoles as novel corticotropin-releasing factor-1 receptor antagonists” (J Med Chem, 2005).

SMILES strings stand for the structures.

For data set [1], the target named is T1, Corticotropin-releasing factor receptor 1 (Homo sapiens, UniProt P34998).
T1 sequence (P34998 whole entry): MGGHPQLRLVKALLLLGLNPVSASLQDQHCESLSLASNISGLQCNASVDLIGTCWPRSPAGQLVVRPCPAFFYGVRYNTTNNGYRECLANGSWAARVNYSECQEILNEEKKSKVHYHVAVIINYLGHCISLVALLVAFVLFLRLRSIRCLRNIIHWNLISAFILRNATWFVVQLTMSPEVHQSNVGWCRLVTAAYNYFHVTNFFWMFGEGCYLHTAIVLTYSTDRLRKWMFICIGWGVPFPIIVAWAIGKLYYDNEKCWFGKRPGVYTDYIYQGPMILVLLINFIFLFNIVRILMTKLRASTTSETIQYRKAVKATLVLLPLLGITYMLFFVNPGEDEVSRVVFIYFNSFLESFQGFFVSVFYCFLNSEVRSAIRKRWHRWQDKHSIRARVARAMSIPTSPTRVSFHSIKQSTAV
Description: Inhibition of [125I][Tyr0]-sauvagine binding to human Corticotropin releasing factor receptor 1 expressed in mouse fibroblast Ltk- cells. The class given is cell-based.

Data set [2] has as its target Corticotropin releasing factor receptor (Rattus norvegicus, UniProt P47866+P35353). Description: Inhibition of corticotropin releasing factor stimulated cAMP production in rat pituitary assay. Type of data set: functional, tissue-based, Pituitary gland.
Data set [3] in a line: Time to attain peak plasma concentration upon oral administration of 2 mg/kg to rats. Type of data set: ADME, organism-based. The following applies: rat. Details: dose 2 mg/kg, route oral. A digest of the protocol: (§1)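 Male Sprague-Dawley rats were dosed at 1 mg/kg iv via the tail vein and at 2 mg/kg by oral gavage, n = 3 per time point. The dosing solution was in purified water at 2 mL/kg. Terminal plasma was sampled at set times (composite design), acetonitrile-precipitated and analysed by LC-MS/MS (LLOQ 5 ng/mL). Parameters came from noncompartmental analysis.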

Data set [4] in a line: Area under concentration time curve upon oral administration of 2 mg/kg to rats. Further details: dose 2 mg/kg, route oral. The class given is ADME, organism-based. The conditions noted are these: rat, in vivo. A digest of the protocol:
as §1

Data set [5] in a line: Volume of distribution in rats upon intravenous administration of 1 mg/kg. Type of data set: ADME, organism-based. Details: dose 1 mg/kg, route intravenous. The following applies: rat, in vivo, read-out: V. Put shortly:
as §1

A short description of data set [6]: Ratio of compound concentration in brain to that of plasma of rats upon intravenous administration of 1 mg/kg. The class given is ADME, organism-based. Details: dose 1 mg/kg, route intravenous. The conditions noted are these: rat. A digest of the protocol: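 Male Sprague-Dawley rats, 3 per time point, received 1 mg/kg iv by tail vein at 2 mL/kg in filtered purified water. Terminal blood and brain were taken at set times for composite sampling. Plasma was acetonitrile-precipitated and half-brains were homogenized in 50:50 acetonitrile/water, then measured by LC-MS/MS (LLOQ 5 ng/mL plasma, 0.5 ng/g brain). Ratio = brain AUC / plasma AUC, noncompartmental.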

Data set [7] can be described thus: Clearance of compound in rats upon intravenous administration of 1 mg/kg. The class given is ADME, organism-based. Details: dose 1 mg/kg, route intravenous. The conditions noted are these: rat, in vivo. Put shortly:
as §1

The nature of data set [8]: Plasma half life in rats upon intravenous administration of 1 mg/kg. The class given is ADME, organism-based. Further details: dose 1 mg/kg, route intravenous. The following applies: rat. A digest of the protocol:
as §1

A short description of data set [9]: Bioavailability upon 2 mg/kg oral administration to rats. The class given is ADME, organism-based. The following applies: rat, in vivo. A digest of the protocol: as §1
Data set [10] can be described thus: Peak plasma concentration upon oral administration of 2 mg/kg to rats. The following applies: rat. Type of data set: ADME, organism-based. Further details: dose 2 mg/kg, route oral. Put shortly:
as §1

For data set [11], the target named is T2, Corticotropin-releasing factor receptor 2 (Homo sapiens, UniProt Q13324).
T2 sequence (Q13324 whole entry): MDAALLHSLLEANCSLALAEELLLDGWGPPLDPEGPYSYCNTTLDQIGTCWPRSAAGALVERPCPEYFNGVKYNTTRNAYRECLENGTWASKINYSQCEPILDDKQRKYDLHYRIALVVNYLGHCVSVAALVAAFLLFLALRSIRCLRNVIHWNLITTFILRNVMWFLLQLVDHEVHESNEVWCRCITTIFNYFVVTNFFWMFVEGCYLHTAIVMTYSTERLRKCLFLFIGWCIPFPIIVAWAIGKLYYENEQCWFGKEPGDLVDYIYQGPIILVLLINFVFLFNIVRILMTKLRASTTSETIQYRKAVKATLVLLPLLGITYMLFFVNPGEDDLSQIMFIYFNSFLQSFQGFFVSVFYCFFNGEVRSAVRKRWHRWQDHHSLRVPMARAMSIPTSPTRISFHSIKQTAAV
Put plainly: Binding affinity for human Corticotropin releasing factor receptor 2.

`CCCCC(CC)N(CC1CC1)c1nc(-c2ccc(Cl)cc2OC)n(C)n1` (configuration not stated): in [1], the Ki is 440 nM. On the same count and under the same terms, the figure for `CCCN(c1nc(-c2ccc(Cl)cc2OC)n(C)n1)C(CC)c1ccc(C(F)(F)F)cc1` (configuration not stated) is 12 nM; for `CCCN(c1nc(-c2ccc(Cl)cc2OC)n(C)n1)C(CC)c1ccccc1` (configuration not stated) it is 26 nM. On the same count and under the same terms, the figure for `CCCN(c1nc(-c2ccc(Cl)cc2OC)n(C)n1)[C@H](CC)c1ccc(C(F)(F)F)cc1` is 428 nM; for `CCCC(c1ccccc1)N(CCC)c1nc(-c2ccc(Cl)cc2OC)n(C)n1` (configuration not stated) it is 14 nM; for `CCCCC(CC)N(CCOC)c1nc(-c2ccc(Cl)cc2OC)n(C)n1` (configuration not stated) it is 280 nM. In data set [2], `CCC[C@@H](c1ccccc1)N(CCC)c1nc(-c2ccc(Cl)cc2OC)n(C)n1.Cl` had an IC50 of 91 nM. This compound showed a Ki in data set [1] of 6.3 nM. Turning to `CCC[C@@H](c1ccccc1)N(CCC)c1nc(-c2ccc(OC)cc2C)n(C)n1.Cl`, in data set [2], the IC50 is reported as 120 nM. In [1], this compound showed a Ki of 9 nM. As to `CCCN(CC1CC1)c1nc(C)nc(Nc2c(Cl)cc(Cl)cc2Cl)c1Cl`, affinity in data set [1] was put at a Ki of 2 nM. Consider `CCCC[C@@H](c1ccccc1)N(CCC)c1nc(-c2ccc(Cl)cc2OC)n(C)n1.Cl`, for which the IC50 in [2] came out at 56 nM. Moreover, in [1], the affinity, expressed as Ki, was 4 nM. Regarding `CCC[C@H](c1ccccc1)N(CCC)c1nc(-c2ccc(OC)cc2C)n(C)n1`, the affinity in data set [1], expressed as Ki, was 380 nM. `CCCC[C@@H](c1ccccc1)N(CCC)c1nc(-c2ccc(OC)cc2C)n(C)n1.Cl` gave an IC50 in data set [2] of 92 nM. This compound registered a Ki in [1] of 5.7 nM. Turning to `CCCCC(c1ccccc1)N(CCC)c1nc(-c2ccc(OC)cc2C)n(C)n1` (configuration not stated), in [1], the Ki was determined as 6.9 nM.

In [1], `CCCC(c1ccccc1)N(CCC)c1nc(-c2ccc(OC)cc2C)n(C)n1` (configuration not stated) displayed a Ki of 61 nM. The same measure, in the same setting: the figure for `CCCN(c1nc(-c2ccc(Cl)cc2OC)n(C)n1)C(C(C)C)C(C)C` is 910 nM. For `CCCCC(c1ccc(F)cc1)N(CCC)c1nc(-c2ccc(Cl)cc2OC)n(C)n1` (configuration not stated), the Tmax in data set [3] turned out to be 0.5 h. For the same compound, in data set [4], the AUC is 1010 ng·h/mL. For the same compound, the Vd in [5] amounted to 7.8 L/kg. Besides, the Ratio in [6] turned out to be 20%. The compound also returned a clearance in [7] of 27.7 mL/min/kg. The compound also had a half-life in data set [8] of 3.3 h. For the same compound, in data set [9], the bioavailability worked out at 84%. The compound also gave a Ki in data set [1] of 7.3 nM. Also, the concentration in data set [10] peaked (Cmax) at 290 ng/mL. In data set [1], `CCCC(c1ccccc1)N(CCC)c1nc(-c2cc(OC)c(OC)cc2Cl)n(C)n1` (configuration not stated) had a Ki of 84 nM. On the same count and under the same terms, the value for `CCCC[C@H](c1ccc(F)cc1)N(CCC)c1nc(-c2ccc(Cl)cc2OC)n(C)n1` was 46 nM; that for `CCCN(CCC)c1nc(-c2ccc(Cl)cc2OC)n(C)n1` was > 10000 nM. The compound `CCCN(c1nc(-c2ccc(OC)cc2C)n(C)n1)[C@@H](CC)c1ccc(C(F)(F)F)cc1.Cl` registered an IC50 in [2] of 270 nM. Compound `CCCC[C@H](c1ccccc1)N(CCC)c1nc(-c2ccc(OC)cc2C)n(C)n1` returned a Ki in data set [1] of 350 nM.

Take `CCCCC(c1ccc(F)cc1)N(CCC)c1nc(-c2ccc(OC)cc2OC)n(C)n1` (configuration not stated): the affinity in data set [1] corresponds to a Ki of 24 nM. Against the preceding compound, the Ki is about 15-fold lower. The same measure, in the same setting: the value for `CCCC(c1ccccc1)N(CCC)c1nc(-c2ccc(OC)cc2OC)n(C)n1` (configuration not stated) was 120 nM. Regarding `CCC[C@@H](c1ccccc1)N(CCC)c1nc(-c2ccc(OC)cc2OC)n(C)n1.Cl`, the IC50 in data set [2] is 240 nM. The Ki in [1] was 22 nM. For `CCCN(c1nc(-c2ccc(Cl)cc2OC)n(C)n1)[C@@H](CC)c1ccc(C(F)(F)F)cc1.Cl` the same measures were 120 nM and 5.2 nM. Taken in the same sequence, the figures for `CCCC[C@@H](c1ccc(F)cc1)N(CCC)c1nc(-c2ccc(Cl)cc2OC)n(C)n1.Cl` were 49 nM and 2.7 nM. In [1], `CCCN(c1nc(-c2ccc(Cl)cc2OC)n(C)n1)C(C1CC1)C1CC1` came in with a Ki of 28 nM. This lies in the double-digit nanomolar range.

Turning to `CCCCC(CC)N(CCC)c1nc(-c2ccc(Cl)cc2OC)n(C)n1` (configuration not stated), the Ki in [1] was found to be 46 nM. The compound `CCCN(c1nc(-c2ccc(Cl)cc2OC)n(C)n1)C(C)CC` (configuration not stated) registered a Ki in [1] of 690 nM. On to `CCCN(c1nc(-c2ccc(Cl)cc2Cl)n(C)n1)C(C1CC1)C1CC1`, for which the Ki was > 10000 nM in [11] and 9.2 nM in data set [1]. Besides, the IC50 in data set [2] came out at 90 nM. For the compound `CCCN(c1nc(-c2ccc(Cl)cc2Cl)nn1C)C(C1CC1)C1CC1`, the Ki in data set [1] was > 10000 nM. On to `CCC(c1ccccc1)N(CC)c1nc(-c2ccc(Cl)cc2OC)n(C)n1` (configuration not stated), for which, in data set [1], the Ki was 150 nM. `CCC[C@@H](c1ccccc1)N(CCC)c1nc(-c2cc(OC)c(OC)cc2Cl)n(C)n1.Cl` registered an IC50 in [2] of 240 nM. Besides, the Ki in data set [1] came out at 16.3 nM.

`CCCN(CCC)c1nc(-c2ccc(Cl)cc2Cl)n(C)n1` displayed a Ki in data set [1] of 3400 nM.
